Reference: ChEMBL document CHEMBL4002589, “Tri- and Tetrasubstituted Pyridinylimidazoles as Covalent Inhibitors of c-Jun N-Terminal Kinase 3” (J Med Chem, 2017)
Active and inactive are the calls of the source. The calls are words filed in the database; no cut-off is given here.

Experiments:
[1] = biological target: Mitogen-activated protein kinase 10 (Homo sapiens, UniProt P53779); experiment: Inhibition of recombinant 6x-His-tagged JNK3 (39 to 402 residues) (unknown origin) expressed in Escherichia coli BL21(DE3) assessed as reduction in ATF2 phosphorylation measured after 50 mins by ELISA
Mitogen-activated protein kinase 10, sequence (P53779 whole entry, the tested form may be a part): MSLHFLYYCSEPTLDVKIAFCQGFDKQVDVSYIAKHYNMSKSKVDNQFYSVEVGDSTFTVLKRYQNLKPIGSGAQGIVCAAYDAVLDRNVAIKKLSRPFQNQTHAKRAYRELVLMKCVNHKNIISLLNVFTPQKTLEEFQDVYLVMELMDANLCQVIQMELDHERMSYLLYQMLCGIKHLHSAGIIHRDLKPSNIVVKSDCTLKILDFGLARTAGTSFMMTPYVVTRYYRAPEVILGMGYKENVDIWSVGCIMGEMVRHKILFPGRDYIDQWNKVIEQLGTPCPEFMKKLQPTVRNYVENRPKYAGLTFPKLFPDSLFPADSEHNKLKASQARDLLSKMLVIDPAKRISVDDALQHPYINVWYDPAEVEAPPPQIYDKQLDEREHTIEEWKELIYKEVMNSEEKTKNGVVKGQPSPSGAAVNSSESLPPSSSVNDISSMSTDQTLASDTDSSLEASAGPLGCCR

[2] = biological target: Mitogen-activated protein kinase 14 (Homo sapiens, UniProt Q16539); experiment: Inhibition of GST-His tagged human p38alpha expressed in Escherichia coli assessed as reduction in ATF2 phosphorylation measured after 60 mins by ELISA
Mitogen-activated protein kinase 14, sequence (Q16539 whole entry): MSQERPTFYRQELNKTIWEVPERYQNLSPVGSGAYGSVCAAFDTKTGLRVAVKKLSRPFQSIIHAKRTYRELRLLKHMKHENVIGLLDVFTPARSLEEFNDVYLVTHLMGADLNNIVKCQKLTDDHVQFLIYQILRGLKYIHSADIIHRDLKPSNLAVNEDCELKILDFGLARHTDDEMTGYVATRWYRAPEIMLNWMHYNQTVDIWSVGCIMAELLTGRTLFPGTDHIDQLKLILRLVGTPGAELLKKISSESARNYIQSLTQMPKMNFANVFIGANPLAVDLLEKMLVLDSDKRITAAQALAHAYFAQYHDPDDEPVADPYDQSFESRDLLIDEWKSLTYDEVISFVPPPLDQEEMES
Outline: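 ELISA kinase assays run in parallel for JNK3 and p38α, with 60 min incubation. IC50 values are the mean of three experiments.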

[3] = biological target: Angiopoietin-1 receptor (Homo sapiens) (UniProt Q02763); experiment: Inhibition of human wild type C-terminal GST-His-tagged TIE2 expressed in Sf9 cells assessed as residual activity at 0.5 uM relative to control
Angiopoietin-1 receptor (Homo sapiens), sequence (Q02763 whole entry): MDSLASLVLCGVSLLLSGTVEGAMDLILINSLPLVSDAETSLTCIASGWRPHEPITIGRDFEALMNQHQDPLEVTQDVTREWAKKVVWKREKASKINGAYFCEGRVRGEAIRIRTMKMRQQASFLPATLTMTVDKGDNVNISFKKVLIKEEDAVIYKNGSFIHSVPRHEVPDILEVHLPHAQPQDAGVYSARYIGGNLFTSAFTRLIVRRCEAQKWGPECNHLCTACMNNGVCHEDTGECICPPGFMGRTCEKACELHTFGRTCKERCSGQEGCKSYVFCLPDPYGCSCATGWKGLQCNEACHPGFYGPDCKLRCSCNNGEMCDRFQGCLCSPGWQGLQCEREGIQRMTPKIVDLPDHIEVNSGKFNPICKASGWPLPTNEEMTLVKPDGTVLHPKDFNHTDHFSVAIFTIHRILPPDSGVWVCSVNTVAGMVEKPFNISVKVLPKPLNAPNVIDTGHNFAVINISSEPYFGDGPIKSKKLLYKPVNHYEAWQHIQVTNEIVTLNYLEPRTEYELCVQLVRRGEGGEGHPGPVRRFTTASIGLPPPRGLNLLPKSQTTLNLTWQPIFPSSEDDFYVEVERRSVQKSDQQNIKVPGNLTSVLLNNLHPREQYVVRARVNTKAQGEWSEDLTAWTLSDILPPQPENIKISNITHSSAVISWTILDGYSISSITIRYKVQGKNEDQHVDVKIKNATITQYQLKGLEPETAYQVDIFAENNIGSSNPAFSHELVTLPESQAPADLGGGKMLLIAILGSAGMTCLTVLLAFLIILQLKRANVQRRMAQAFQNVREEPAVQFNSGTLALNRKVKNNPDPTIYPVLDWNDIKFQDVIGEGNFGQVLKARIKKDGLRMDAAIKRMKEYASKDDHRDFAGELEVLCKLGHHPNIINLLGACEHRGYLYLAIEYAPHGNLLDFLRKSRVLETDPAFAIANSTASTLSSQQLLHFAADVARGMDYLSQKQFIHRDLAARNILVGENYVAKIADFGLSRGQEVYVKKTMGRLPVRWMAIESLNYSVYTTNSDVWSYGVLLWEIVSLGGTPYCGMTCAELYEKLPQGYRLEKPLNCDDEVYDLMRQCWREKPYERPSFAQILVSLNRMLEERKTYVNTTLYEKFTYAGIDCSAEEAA
Outline: (§1)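 Each inhibitor is tested at a single concentration, 1 µM or 0.5 µM depending on the compound. Results are reported as residual kinase activity.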

[4] = biological target: MAP kinase-activated protein kinase 2 (Homo sapiens) (UniProt P49137); experiment: Inhibition of human MAPKAPK2 expressed in Sf9 cells assessed as residual activity at 0.5 uM relative to control; outline: as §1
MAP kinase-activated protein kinase 2 (Homo sapiens), sequence (P49137 whole entry, looked up, canonical isoform): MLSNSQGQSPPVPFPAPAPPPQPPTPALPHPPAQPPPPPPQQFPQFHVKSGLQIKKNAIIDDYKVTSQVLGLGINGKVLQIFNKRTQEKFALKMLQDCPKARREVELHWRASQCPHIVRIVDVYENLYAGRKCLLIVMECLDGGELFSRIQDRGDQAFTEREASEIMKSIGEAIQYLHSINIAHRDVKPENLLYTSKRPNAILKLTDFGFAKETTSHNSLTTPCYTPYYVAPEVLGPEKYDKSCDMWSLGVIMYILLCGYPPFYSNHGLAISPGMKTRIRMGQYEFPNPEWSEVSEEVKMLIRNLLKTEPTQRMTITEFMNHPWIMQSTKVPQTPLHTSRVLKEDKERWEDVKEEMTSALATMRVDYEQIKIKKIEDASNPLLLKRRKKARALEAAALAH

[5] = biological target: Casein kinase I isoform delta (Homo sapiens) (UniProt P48730); experiment: Inhibition of CK1 delta (unknown origin) assessed as residual activity at 0.5 uM; outline: as §1
Casein kinase I isoform delta (Homo sapiens), sequence (P48730 whole entry, looked up, canonical isoform): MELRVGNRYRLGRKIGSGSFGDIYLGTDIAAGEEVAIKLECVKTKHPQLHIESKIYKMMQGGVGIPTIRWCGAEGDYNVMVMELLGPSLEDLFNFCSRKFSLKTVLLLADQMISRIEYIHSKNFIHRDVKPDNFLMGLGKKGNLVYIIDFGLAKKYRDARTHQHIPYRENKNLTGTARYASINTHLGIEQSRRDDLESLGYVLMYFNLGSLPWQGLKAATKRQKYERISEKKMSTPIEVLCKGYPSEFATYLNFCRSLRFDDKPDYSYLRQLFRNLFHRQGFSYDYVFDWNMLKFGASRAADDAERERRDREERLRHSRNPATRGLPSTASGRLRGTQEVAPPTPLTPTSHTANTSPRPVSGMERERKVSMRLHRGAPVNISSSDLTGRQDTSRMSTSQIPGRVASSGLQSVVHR

[6] = Drug metabolism in human liver microsomes at 100 uM preincubated with NADPH regenerating system for 5 mins followed by addition of liver microsomes measured after 180 mins by LC-MS analysis; format: ADME, microsome; conditions: read-out: Drug metabolism
[7] = tested on: Mitogen-activated protein kinase 10 (Homo sapiens), P53779 [C154A]; experiment: Covalent binding affinity to JNK3 C154A mutant (unknown origin) at 5 molar excess after 1 hr by LC-muESI-QTOF mass spectrometry
Mitogen-activated protein kinase 10 (Homo sapiens), P53779 [C154A], sequence (P53779 whole entry C154A): as the sequence (P53779 whole entry, the tested form may be a part) above, with C154A counted along it
Outline: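 Intact-protein mass spectrometry with a JNK3 mutant carrying Cys-154→Ala. Inhibitor is incubated with the protein. Unbound and reversibly bound ligand are removed by chromatography and by a high declustering potential before ionization. The protein is then analysed by LC-µESI-QTOF to look for a mass shift from a covalent adduct.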

[8] = Glutathione reactivity at 10 uM after 54 mins in presence of 5 mM GSH by HPLC method
Outline: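 Test compound (10 µM) is incubated with glutathione (5 mM) under conditions like those of the kinase activity assay (max. concentration 10 µM, 54 min, 37°C).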

| Structure (SMILES) | IC50 [1] [nM] | IC50 [2] [nM] | other results |
| --- | --- | --- | --- |
| C=CC(=O)Nc1cccc(C(=O)Nc2cccc(Nc3cc(-c4c(-c5ccc(F)cc5)nc(SC)n4C)ccn3)c2)c1C | 3 | 100 | – |
| C=CC(=O)Nc1cccc(C(=O)Nc2cccc(Nc3cc(-c4c(-c5ccc(F)cc5)nc(SC)n4C)ccn3)c2)c1 | 3 | 217 | – |
| CSc1nc(-c2ccc(F)cc2)c(-c2ccnc(Nc3ccc(NC(=O)c4cccc(N)c4)cc3)c2)n1C | 30 | 149 | – |
| CCC(=O)Nc1cccc(C(=O)Nc2cccc(Nc3cc(-c4c(-c5ccc(F)cc5)nc(SC)n4C)ccn3)c2)c1 | 175 | 241 | – |
| C=CC(=O)Nc1cccc(C(=O)Nc2ccc(Nc3cc(-c4c(-c5ccc(F)cc5)nc(SC)n4C)ccn3)c(C)c2)c1 | 2 | 3 | – |
| CCC(=O)Nc1cccc(C(=O)Nc2ccc(Nc3cc(-c4c(-c5ccc(F)cc5)nc(SC)n4C)ccn3)cc2)c1C | 17 | 38 | – |
| CSc1nc(-c2ccc(F)cc2)c(-c2ccnc(Nc3ccc(N)cc3)c2)[nH]1 | 24 | 17 | – |
| CCC(=O)Nc1ccc(C(=O)Nc2ccc(Nc3cc(-c4c(-c5ccc(F)cc5)nc(SC)n4C)ccn3)c(C)c2)cc1 | 25 | 22 | – |
| CCC(=O)Nc1cccc(C(=O)Nc2ccc(Nc3cc(-c4c(-c5ccc(F)cc5)nc(SC)n4C)ccn3)cc2)c1 | 23 | 126 | – |

More lines, main results first:

| IC50 [1] [nM] | IC50 [2] [nM] | Structure (SMILES) | other results |
| --- | --- | --- | --- |
| 27 | 17 | CCC(=O)Nc1ccc(C(=O)Nc2ccc(Nc3cc(-c4c(-c5ccc(F)cc5)nc(SC)n4C)ccn3)cc2)cc1 | – |
| 3 | 3 | C=CC(=O)Nc1ccc(C(=O)Nc2ccc(Nc3cc(-c4[nH]c(SC)nc4-c4ccc(F)cc4)ccn3)cc2)cc1 | – |
| 0.3 | 36 | C=CC(=O)Nc1cccc(C(=O)Nc2ccc(Nc3cc(-c4c(-c5ccc(F)cc5)nc(SC)n4C)ccn3)cc2)c1 | Activity [3]: 30 to 50%; Activity [4]: 30 to 50%; Activity [5]: 30 to 50%; metabolised at 3 h, 100 µM [6]: 13%; Activity [7]: inactive; Drug metabolism [8]: Metabolite detected |
| 4 | 26 | C=CC(=O)Nc1ccc(C(=O)Nc2cccc(Nc3cc(-c4c(-c5ccc(F)cc5)nc(SC)n4C)ccn3)c2)cc1 | – |
| 253 | > 10000 | CCC(=O)Nc1cccc(C(=O)Nc2ccc(Nc3cc(-c4[nH]c(SC)nc4C)ccn3)cc2)c1 | – |
| 2 | 4 | CCC(=O)Nc1cccc(C(=O)Nc2ccc(Nc3cc(-c4[nH]c(SC)nc4-c4ccc(F)cc4)ccn3)cc2)c1 | – |
| 2 | 2 | C=CC(=O)Nc1cccc(C(=O)Nc2ccc(Nc3cc(-c4c(-c5ccc(F)cc5)nc(SC)n4C)ccn3)cc2)c1C | – |
| 200 | 5920 | C=CC(=O)Nc1ccc(C(=O)Nc2ccc(Nc3cc(-c4[nH]c(SC)nc4C)ccn3)cc2)cc1 | – |
| 0.6 | 0.8 | C=CC(=O)Nc1cccc(C(=O)Nc2ccc(Nc3cc(-c4[nH]c(SC)nc4-c4ccc(F)cc4)ccn3)cc2)c1 | – |
| 10 | 47 | C=CC(=O)Nc1ccc(C(=O)Nc2ccc(Nc3cc(-c4c(-c5ccc(F)cc5)nc(SC)n4C)ccn3)cc2)cc1 | Activity [7]: inactive |
| 8 | 35 | C=CC(=O)Nc1ccc(C(=O)Nc2ccc(Nc3cc(-c4c(-c5ccc(F)cc5)nc(SC)n4C)ccn3)c(C)c2)cc1 | – |
